These results are taken from ChEMBL document CHEMBL1152542, “Synthesis of pentopyranosyl-containing thiodisaccharides. Inhibitory activity against beta-glycosidases” (Bioorg Med Chem, 2009).

Assay [1] deals with Beta-galactosidase (Escherichia coli) (UniProt Q8VNN2). The assay can be described thus: Inhibition of Escherichia coli beta-galactosidase assessed as formation of o-nitrophenol at 0.4 to 1.2 mM after 10 mins by visible absorption spectroscopy. In outline: (§1)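 E. coli β-galactosidase (0.3 U) was incubated with o-nitrophenyl β-D-galactopyranoside (0.2–5.0 mM) in 100 mM sodium phosphate, pH 7.3, containing 1.2 mM MgCl₂ and 100 mM 2-mercaptoethanol, with or without inhibitor, for 10 min at 37 °C. The reaction was quenched with 0.2 M sodium borate, pH 10.0, and released o-nitrophenol was read at 410 nm.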

The target in assay [2] is Beta-galactosidase (Escherichia coli, UniProt Q8VNN2). The assay can be described thus: Inhibition of Escherichia coli beta-galactosidase by Lineweaver-Burke plot analysis. In outline: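 Kinetics of E. coli β-galactosidase with o-nitrophenyl β-D-galactopyranoside (0.2–5.0 mM) in 100 mM sodium phosphate, pH 7.3, with 1.2 mM MgCl₂ and 100 mM 2-mercaptoethanol, 10 min at 37 °C, borate quench, absorbance at 410 nm. Inhibitor was tested at 0, 0.40, 0.80 and 1.20 mM, and data were analysed by Lineweaver–Burk double-reciprocal plot.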

Assay [3] addresses T1, Exo-1,4-beta-xylosidase xlnD (Aspergillus niger) (UniProt O00089).
T1 sequence (whole entry): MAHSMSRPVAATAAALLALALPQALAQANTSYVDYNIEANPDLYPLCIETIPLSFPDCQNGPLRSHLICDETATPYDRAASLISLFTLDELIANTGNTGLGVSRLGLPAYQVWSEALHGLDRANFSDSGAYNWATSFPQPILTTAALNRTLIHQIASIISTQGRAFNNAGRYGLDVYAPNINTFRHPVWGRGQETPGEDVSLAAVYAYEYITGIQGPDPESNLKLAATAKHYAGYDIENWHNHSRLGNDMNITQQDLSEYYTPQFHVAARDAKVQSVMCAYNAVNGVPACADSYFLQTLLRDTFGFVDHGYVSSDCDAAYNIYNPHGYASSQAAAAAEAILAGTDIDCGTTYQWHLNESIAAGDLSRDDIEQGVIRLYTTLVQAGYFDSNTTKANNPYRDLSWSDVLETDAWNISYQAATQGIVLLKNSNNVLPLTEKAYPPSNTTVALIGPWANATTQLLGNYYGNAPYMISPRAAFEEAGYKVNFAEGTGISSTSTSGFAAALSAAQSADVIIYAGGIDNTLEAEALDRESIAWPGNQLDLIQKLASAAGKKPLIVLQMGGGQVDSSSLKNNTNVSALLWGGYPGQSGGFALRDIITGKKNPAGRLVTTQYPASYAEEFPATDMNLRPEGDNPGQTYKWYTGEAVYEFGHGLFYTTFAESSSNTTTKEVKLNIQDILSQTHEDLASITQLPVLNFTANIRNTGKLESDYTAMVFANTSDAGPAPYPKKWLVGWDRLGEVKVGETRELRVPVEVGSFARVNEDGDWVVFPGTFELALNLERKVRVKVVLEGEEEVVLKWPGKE
The assay can be described thus: Inhibition of Aspergillus niger beta-xylosidase at 10 mM after 15 mins by visible absorption spectroscopy. In outline: (§2)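 A. niger β-xylosidase (0.04 U) was incubated with p-nitrophenyl β-D-xylopyranoside (0.5–10.0 mM) in 50 mM sodium acetate, pH 5.0, with or without inhibitor (2.0–10.0 or 5.0–15.0 mM) for 15 min at 25 °C. The reaction was stopped with 0.2 M sodium borate, pH 10.0, and absorbance was read at 400 nm.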

The subject of assay [4] is Prunus dulcis. Description: Inhibition of almond beta-glucosidase at 4 to 6 mM after 15 mins by visible absorption spectroscopy. The procedure, abridged:
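Almond β-glucosidase (2.0 mU) was incubated with p-nitrophenyl β-D-glucopyranoside (0.5–10.0 mM) in 50 mM sodium acetate, pH 5.6, with or without inhibitor (4.0–6.0 mM) for 15 min at 37 °C. The reaction was stopped with sodium borate, pH 10.0, and absorbance was read at 400 nm.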

Assay [5] has as its target Beta-galactosidase (Escherichia coli) (UniProt Q8VNN2). Description: Inhibition of Escherichia coli beta-galactosidase assessed as formation of o-nitrophenol at 0.6 to 4 mM after 10 mins by visible absorption spectroscopy.
Assay [6] addresses T1, Exo-1,4-beta-xylosidase xlnD (Aspergillus niger). The assay can be described thus: Inhibition of Aspergillus niger beta-xylosidase at 15 mM after 15 mins by visible absorption spectroscopy. In outline:
as §2

Assay [7] deals with Beta-galactosidase (Escherichia coli) (UniProt Q8VNN2). The assay can be described thus: Inhibition of Escherichia coli beta-galactosidase assessed as formation of o-nitrophenol at 0.01 to 0.05 mM after 10 mins by visible absorption spectroscopy. The procedure, abridged: as §1

The source made the active and inactive calls. The rule behind the calls is not given here.

Beta-galactosidase, sequence (Q8VNN2 whole entry): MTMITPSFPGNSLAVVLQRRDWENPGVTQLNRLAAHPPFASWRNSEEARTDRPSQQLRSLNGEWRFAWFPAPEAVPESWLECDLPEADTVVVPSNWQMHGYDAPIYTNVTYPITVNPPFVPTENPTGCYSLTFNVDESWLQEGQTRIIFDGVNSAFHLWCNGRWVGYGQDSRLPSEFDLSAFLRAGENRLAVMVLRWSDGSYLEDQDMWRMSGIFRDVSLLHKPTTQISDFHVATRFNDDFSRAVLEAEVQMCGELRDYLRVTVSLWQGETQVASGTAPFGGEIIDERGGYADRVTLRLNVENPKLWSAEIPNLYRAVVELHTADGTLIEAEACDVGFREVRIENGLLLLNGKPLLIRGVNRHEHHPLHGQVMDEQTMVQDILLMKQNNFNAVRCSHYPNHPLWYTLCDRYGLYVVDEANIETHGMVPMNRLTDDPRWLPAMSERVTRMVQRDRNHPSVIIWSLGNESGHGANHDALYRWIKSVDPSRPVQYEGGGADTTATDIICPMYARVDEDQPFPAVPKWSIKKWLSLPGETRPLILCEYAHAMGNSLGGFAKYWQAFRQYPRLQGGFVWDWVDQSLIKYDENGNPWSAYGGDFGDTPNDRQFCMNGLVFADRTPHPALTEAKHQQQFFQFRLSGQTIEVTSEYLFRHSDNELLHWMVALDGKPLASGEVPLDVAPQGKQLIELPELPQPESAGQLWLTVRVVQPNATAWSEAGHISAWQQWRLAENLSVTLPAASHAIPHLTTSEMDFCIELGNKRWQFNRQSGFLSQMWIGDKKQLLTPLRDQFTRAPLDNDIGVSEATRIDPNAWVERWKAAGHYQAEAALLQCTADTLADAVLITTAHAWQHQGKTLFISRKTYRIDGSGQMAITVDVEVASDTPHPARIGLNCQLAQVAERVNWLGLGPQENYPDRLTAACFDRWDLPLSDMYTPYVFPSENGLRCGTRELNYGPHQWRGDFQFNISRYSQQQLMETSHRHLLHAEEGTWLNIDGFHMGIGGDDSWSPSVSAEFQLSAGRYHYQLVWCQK
Beta-galactosidase (Escherichia coli), sequence (Q8VNN2 whole entry, looked up): as the sequence (Q8VNN2 whole entry) above

In the case of `OC[C@H]1O[C@@H](S[C@@H]2CO[C@@H](OCc3ccccc3)[C@H](O)C2)[C@H](O)[C@@H](O)[C@H]1O`, the outcome in assay [1] was Active. The molecule further came in with a Ki in assay [2] of 800 µM.

`CC(C)O[C@H]1O[C@H](CO)[C@H](S[C@@H]2OC[C@@H](O)[C@H](O)[C@H]2O)C[C@@H]1O`: the inhibition result in assay [3], in assay [4] and in assay [5] was “inactive” throughout. In assay [2], this molecule came in with a Ki of 120 µM.

For `CC(C)O[C@H]1O[C@H](CO)[C@H](S[C@@H]2OC[C@@H](O)[C@H](O)[C@H]2O)C[C@H]1O`, the inhibition result in assay [6], in assay [4] and in assay [5] was “inactive” in each case. The same molecule gave a Ki in assay [2] of 160 µM.

`OC[C@H]1O[C@@H](S[C@@H]2CO[C@@H](OCc3ccccc3)[C@@H](O)C2)[C@H](O)[C@@H](O)[C@H]1O`: the result in assay [7] was Active. The molecule also had a Ki in assay [2] of 32 µM.

The Ki is the dissociation constant of the complex between target and ligand, obtained from inhibition or displacement. Low readings indicate higher affinity, high ones lower affinity.
